Converted amounts (≈) assume the structure as drawn. The source made the active and inactive calls. No cut-off for these calls is given here.
Tested on: Visna-maedi virus
Assay: Compound was evaluated for anti-retrovirus activity against Visna virus (K184) strain in infected sheep choroid plexus cells; Not active
Format: functional, organism-based
Details: not given
With `Nc1nc2c(ncn2CC/C=C\P(=O)(O)O)c(=O)[nH]1` the MIC was “inactive”. For `Nc1ncnc2c1ncn2OC(/C=C/P(=O)(O)O)CO` (stereo not drawn), the MIC was “inactive”. In the case of `Nc1ncnc2c1ncn2CC/C=C\P(=O)(O)O`, the MIC is reported as “inactive”. In the case of `Nc1nc(O)c2ncn(OC(/C=C/P(=O)(O)O)CO)c2n1` (stereo not drawn), the MIC is reported as “inactive”. For `C=C(/C=C/P(=O)(O)O)Cn1cnc2c(O)nc(N)nc21`, the MIC was “inactive”. In the case of `Nc1ccn(OC(/C=C/P(=O)(O)O)CO)c(=O)n1` (stereo not drawn), the MIC is reported as “inactive”.

Tested on: not listed separately
Assay: Compound was evaluated for the inhibition of cell replication sheep choroid plexus (SCP) cells
Format: functional
Details: Ovis aries; read-out: CD50 (the source's name)
How it was run: (§1)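 Cytotoxicity in uninfected cells, measured as inhibition of DNA synthesis by [3H]thymidine incorporation. CD50 is the concentration giving 50% inhibition of cell replication.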
`Nc1nc(O)c2ncn(OCC/C=C\P(=O)(O)O)c2n1` showed a CC50 of 11.7 µM. `Nc1ncnc2c1ncn2CC/C=C/P(=O)(O)O` gave a CC50 of 137 µM. Compound `Nc1ncnc2c1ncn2OCCOCP(=O)(O)O` has a CC50 of 173 µM.

Tested on: MRC5
Assay: Compound was evaluated for the inhibition of cell replication of human fibroblast (MRC-5) cells
Format: functional
Details: read-out: CD50 (the source's name)
How it was run: as §1
`Nc1nc(O)c2ncn(OCC/C=C\P(=O)(O)O)c2n1` showed a CC50 of 26 µM. In the case of `Nc1ncnc2c1ncn2CC/C=C/P(=O)(O)O`, the CC50 is reported as 260 µM. Work on `Nc1ncnc2c1ncn2OCCOCP(=O)(O)O` yielded a CC50 of 173 µM.

Tested on: Human alphaherpesvirus 2
Assay: Compound was evaluated for anti-herpesvirus activity against Herpes simplex virus-2 (MS) strain; Not active
Format: functional, organism-based
Details: not given
How it was run: (§2)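 Plaque-reduction assay in human fibroblast (MRC-5) cells infected with virus. IC50 is the compound concentration that halves the plaque count.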
With `Nc1nc(O)c2ncn(OCC/C=C\P(=O)(O)O)c2n1` the IC50 was “Not Active”. In the case of `Nc1ncnc2c1ncn2CC/C=C/P(=O)(O)O`, the IC50 is reported as “Not Active”.

Tested on: Human immunodeficiency virus 1
Assay: Compound was evaluated for anti-retrovirus activity against HIV-1 (D34) Diagen strain; Not active
Format: functional, organism-based
Details: not given
With `Nc1nc(O)c2ncn(OCC/C=C\P(=O)(O)O)c2n1` the IC50 was “Not Active”. In the case of `Nc1ncnc2c1ncn2CC/C=C/P(=O)(O)O`, the IC50 is reported as “Not Active”.

Tested on: not listed separately
Assay: Compound was evaluated for the inhibition of DNA synthesis in uninfected cells
Format: functional
Details: read-out: CD50 (the source's name)
How it was run: as §1
Compound `Nc1nc2c(ncn2CCOCP(=O)(O)O)c(=O)[nH]1` [GS-438] has a CC50 of 8.6 µM.

Tested on: Human alphaherpesvirus 1
Assay: Compound was evaluated for anti-herpesvirus activity against Herpes simplex virus-1 (SC16) strain; Not active
Format: functional, organism-based
Details: not given
With `Nc1nc(O)c2ncn(OCC/C=C\P(=O)(O)O)c2n1` the IC50 was “Not Active”. For `Nc1ncnc2c1ncn2CC/C=C/P(=O)(O)O`, the IC50 was “Not Active”. For `Nc1ncnc2c1ncn2OCCOCP(=O)(O)O`, the IC50 was “Not Active”.

Tested on: Human alphaherpesvirus 3
Assay: Compound was evaluated for anti-herpesvirus activity against Varicella Zoster virus (Ellen) strain
Format: functional, organism-based
Details: not given
How it was run: as §2
With `Nc1ncnc2c1ncn2OCCOCP(=O)(O)O` the IC50 was 280 µM.

Tested on: Cytomegalovirus
Assay: Compound was evaluated for anti-herpesvirus activity against Cytomegalovirus (AD169) strain plaques in infected human fibroblast (MRC-5) cells; Not active
Format: functional, organism-based
Details: not given
How it was run: as §2
For `Nc1ncnc2c1ncn2CC/C=C/P(=O)(O)O`, the IC50 was “Not Active”. For `Nc1ncnc2c1ncn2OCCOCP(=O)(O)O`, the IC50 was “Not Active”.

Tested on: Cytomegalovirus
Assay: Compound was evaluated for anti-herpesvirus activity against Cytomegalovirus (AD169) strain plaques in infected human fibroblast (MRC-5) cells.
Format: functional, organism-based
Details: Human betaherpesvirus 5, MRC5
How it was run: as §2
Work on `Nc1nc(O)c2ncn(OCC/C=C\P(=O)(O)O)c2n1` yielded an IC50 of 178 µM.

Tested on: Visna-maedi virus
Assay: Compound was evaluated for anti-retrovirus activity against Visna virus (K184) strain in infected sheep choroid plexus cells
Format: functional
Details: not given
How it was run: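 Infected sheep choroid plexus (SCP) cells. MIC is the lowest concentration that completely prevents virus cytopathic effect.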
`Nc1nc(O)c2ncn(OCC/C=C\P(=O)(O)O)c2n1` gave an MIC of 0.1 µM (≈ 0.0301 µg/mL). With `Nc1ncnc2c1ncn2CC/C=C/P(=O)(O)O` the MIC was 20 µM (≈ 5.38 µg/mL). Work on `Nc1ncnc2c1ncn2OCCOCP(=O)(O)O` yielded an MIC of 8 µM (≈ 2.31 µg/mL).

Tested on: not listed separately
Assay: Second dissociation constant was determined
Format: ADME
Details: not given
With `Nc1nc2c(ncn2CCOCP(=O)(O)O)c(=O)[nH]1` [GS-438] the pKa was 6.5.

Same assay, conditions: read-out: pKa E2
Work on `Nc1nc(O)c2ncn(OC(/C=C/P(=O)(O)O)CO)c2n1` (stereo not drawn) yielded a pKa of 6.6.

Tested on: Human immunodeficiency virus 1
Assay: Compound was evaluated for anti-retrovirus activity against HIV-1 (D34) Diagen strain
Format: functional, organism-based
Details: not given
For `Nc1ncnc2c1ncn2OCCOCP(=O)(O)O`, the IC50 was 0.24 µM.

Tested on: Human alphaherpesvirus 2
Assay: Compound was evaluated for anti-herpesvirus activity against Herpes simplex virus-2 (MS) strain
Format: functional, organism-based
Details: not given
How it was run: as §2
Compound `Nc1ncnc2c1ncn2OCCOCP(=O)(O)O` has an IC50 of 270 µM.

Tested on: Human alphaherpesvirus 3
Assay: Compound was evaluated for anti-herpesvirus activity against Varicella Zoster virus (Ellen) strain; Not active
Format: functional, organism-based
Details: not given
How it was run: as §2
In the case of `Nc1nc(O)c2ncn(OCC/C=C\P(=O)(O)O)c2n1`, the IC50 is reported as “Not Active”. In the case of `Nc1ncnc2c1ncn2CC/C=C/P(=O)(O)O`, the IC50 is reported as “Not Active”.
